Reference: ChEMBL document CHEMBL1141699, “Design, synthesis, and antibacterial activities of novel 3,6-bicyclolide oximes: length optimization and zero carbon linker oximes” (2008)
Values after ≈ are worked out from the molar mass of the structure shown.

Legend:
Format in all cases: functional
Staphylococcus aureus [1] = test: Antibacterial activity against erythromycin-susceptible Staphylococcus aureus 29213 by broth-microdilution method; settings: ATCC29213
Outline: (§1)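 MIC (µg/ml) by broth microdilution following CLSI standards.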

Staphylococcus aureus [2] = test: Antibacterial activity against MLSB-resistant Staphylococcus aureus 27660 expressing ermA by broth-microdilution method; outline: as §1
Streptococcus pneumoniae [3] = test: Antibacterial activity against erythromycin-susceptible Streptococcus pneumoniae 49619 by broth-microdilution method; outline: as §1
Haemophilus influenzae [4] = test: Antibacterial activity against ampicillin-susceptible Haemophilus influenzae by broth-microdilution method
Staphylococcus aureus [5] = test: Antibacterial activity against methicillin-resistant Staphylococcus aureus 33591 by broth-microdilution method; outline: as §1
Streptococcus pneumoniae [6] = test: Antibacterial activity against efflux-resistant Streptococcus pneumoniae 7701 expressing mefA by broth-microdilution method; outline: as §1
Streptococcus pyogenes [7] = test: Antibacterial activity against MLSB-resistant Streptococcus pyogenes 2912 expressing ermA by broth-microdilution method; outline: as §1
Streptococcus pneumoniae [8] = test: Antibacterial activity against MLSB-resistant Streptococcus pneumoniae 700906 expressing erm by broth-microdilution method; outline: as §1
Streptococcus pyogenes [9] = test: Antibacterial activity against erythromycin-susceptible Streptococcus pyogenes 19615 by broth-microdilution method
Outline: (§2)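 MICs were determined by broth microdilution following CLSI standards and reported in µg/ml.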

Streptococcus pyogenes [10] = test: Antibacterial activity against efflux-resistant Streptococcus pyogenes 1323 expressing mefA by broth-microdilution method; outline: as §1
Moraxella catarrhalis = test: Antibacterial activity against Moraxella catarrhalis by broth-microdilution method; outline: as §2
Haemophilus influenzae [11] = test: Antibacterial activity against ampicillin-resistant Haemophilus influenzae 33929 expressing beta-lactamase by broth-microdilution method; outline: as §1

Compound | MIC (Staphylococcus aureus [1]) | MIC (Staphylococcus aureus [2]) | MIC (Streptococcus pneumoniae [3]) | MIC (Haemophilus influenzae [4]) | MIC (Staphylococcus aureus [5]) | MIC (Streptococcus pneumoniae [6]) | MIC (Streptococcus pyogenes [7]) | MIC (Streptococcus pneumoniae [8]) | MIC (Streptococcus pyogenes [9]) | MIC (Streptococcus pyogenes [10]) | MIC (Moraxella catarrhalis) | MIC (Haemophilus influenzae [11])
CC[C@H]1OC(=O)[C@H](C)[C@H]2OC/C(=N\Oc3ccc4ccccc4c3)CCO[C@](C)(C[C@@H](C)C(=O)[C@H](C)[C@H]3NC(=O)O[C@@]31C)[C@H](O[C@@H]1O[C@H](C)C[C@H](N(C)C)[C@H]1O)[C@H]2C | 0.25 µg/mL (≈ 0.309 µM) | 0.25 µg/mL (≈ 0.309 µM) | ≤ 0.06 µg/mL | 4 µg/mL (≈ 4.94 µM) | 32 µg/mL (≈ 39.5 µM) | 0.125 µg/mL (≈ 0.154 µM) | 2 µg/mL (≈ 2.47 µM) | 0.5 µg/mL (≈ 0.617 µM) | ≤ 0.06 µg/mL | 0.125 µg/mL (≈ 0.154 µM) | 0.25 µg/mL (≈ 0.309 µM) | 8 µg/mL (≈ 9.88 µM)
CC[C@H]1OC(=O)[C@H](C)[C@H]2OC/C(=N\Oc3ccccc3)CCO[C@](C)(C[C@@H](C)C(=O)[C@H](C)[C@H]3NC(=O)O[C@@]31C)[C@H](O[C@@H]1O[C@H](C)C[C@H](N(C)C)[C@H]1O)[C@H]2C | ≤ 0.06 µg/mL | ≤ 0.06 µg/mL | ≤ 0.06 µg/mL | 2 µg/mL (≈ 2.63 µM) | > 64 µg/mL |  | 4 µg/mL (≈ 5.26 µM) | 32 µg/mL (≈ 42.1 µM) | ≤ 0.06 µg/mL |  | ≤ 0.06 µg/mL | 1 µg/mL (≈ 1.32 µM)
CC[C@H]1OC(=O)[C@H](C)[C@H]2OC/C(=N\OCc3ccccc3)CCO[C@](C)(C[C@@H](C)C(=O)[C@H](C)[C@H]3NC(=O)O[C@@]31C)[C@H](O[C@@H]1O[C@H](C)C[C@H](N(C)C)[C@H]1O)[C@H]2C | ≤ 0.06 µg/mL | ≤ 0.06 µg/mL | ≤ 0.06 µg/mL | 2 µg/mL (≈ 2.58 µM) | > 64 µg/mL |  | 4 µg/mL (≈ 5.17 µM) | > 64 µg/mL | ≤ 0.06 µg/mL | 0.125 µg/mL (≈ 0.162 µM) | ≤ 0.06 µg/mL | 2 µg/mL (≈ 2.58 µM)
CC[C@H]1OC(=O)[C@H](C)[C@H]2OC/C(=N\OCCCCCc3ccccc3)CCO[C@](C)(C[C@@H](C)C(=O)[C@H](C)[C@H]3NC(=O)O[C@@]31C)[C@H](O[C@@H]1O[C@H](C)C[C@H](N(C)C)[C@H]1O)[C@H]2C | 0.25 µg/mL (≈ 0.301 µM) | 0.25 µg/mL (≈ 0.301 µM) | ≤ 0.06 µg/mL | 4 µg/mL (≈ 4.82 µM) | > 64 µg/mL | 0.125 µg/mL (≈ 0.151 µM) | 8 µg/mL (≈ 9.64 µM) | 8 µg/mL (≈ 9.64 µM) | ≤ 0.06 µg/mL | 0.125 µg/mL (≈ 0.151 µM) | 0.25 µg/mL (≈ 0.301 µM) | 4 µg/mL (≈ 4.82 µM)
CC[C@H]1OC(=O)[C@H](C)[C@H]2OC/C(=N\Oc3ccccc3Cl)CCO[C@](C)(C[C@@H](C)C(=O)[C@H](C)[C@H]3NC(=O)O[C@@]31C)[C@H](O[C@@H]1O[C@H](C)C[C@H](N(C)C)[C@H]1O)[C@H]2C | ≤ 0.06 µg/mL | ≤ 0.06 µg/mL | ≤ 0.06 µg/mL | 2 µg/mL (≈ 2.52 µM) | 64 µg/mL (≈ 80.6 µM) |  | 4 µg/mL (≈ 5.04 µM) | 32 µg/mL (≈ 40.3 µM) | ≤ 0.06 µg/mL |  | ≤ 0.06 µg/mL | 2 µg/mL (≈ 2.52 µM)
CC[C@H]1OC(=O)[C@H](C)[C@H]2OC/C(=N\OCCCc3ccccc3)CCO[C@](C)(C[C@@H](C)C(=O)[C@H](C)[C@H]3NC(=O)O[C@@]31C)[C@H](O[C@@H]1O[C@H](C)C[C@H](N(C)C)[C@H]1O)[C@H]2C | 0.125 µg/mL (≈ 0.156 µM) | 0.125 µg/mL (≈ 0.156 µM) | ≤ 0.06 µg/mL | 2 µg/mL (≈ 2.49 µM) | > 64 µg/mL |  | 8 µg/mL (≈ 9.97 µM) | 4 µg/mL (≈ 4.99 µM) | ≤ 0.06 µg/mL |  | 0.125 µg/mL (≈ 0.156 µM) | 2 µg/mL (≈ 2.49 µM)
CC[C@H]1OC(=O)[C@H](C)[C@H]2OC/C(=N\OCCCCc3ccccc3)CCO[C@](C)(C[C@@H](C)C(=O)[C@H](C)[C@H]3NC(=O)O[C@@]31C)[C@H](O[C@@H]1O[C@H](C)C[C@H](N(C)C)[C@H]1O)[C@H]2C | 0.25 µg/mL (≈ 0.306 µM) | 0.25 µg/mL (≈ 0.306 µM) | ≤ 0.06 µg/mL | 8 µg/mL (≈ 9.8 µM) | 64 µg/mL (≈ 78.4 µM) | 0.125 µg/mL (≈ 0.153 µM) | 16 µg/mL (≈ 19.6 µM) | 4 µg/mL (≈ 4.9 µM) | ≤ 0.06 µg/mL | 0.25 µg/mL (≈ 0.306 µM) | 0.25 µg/mL (≈ 0.306 µM) | 4 µg/mL (≈ 4.9 µM)
CC[C@H]1OC(=O)[C@H](C)[C@H]2OC/C(=N\Oc3ccc(-c4ccccc4)cc3)CCO[C@](C)(C[C@@H](C)C(=O)[C@H](C)[C@H]3NC(=O)O[C@@]31C)[C@H](O[C@@H]1O[C@H](C)C[C@H](N(C)C)[C@H]1O)[C@H]2C | 0.5 µg/mL (≈ 0.598 µM) | 0.5 µg/mL (≈ 0.598 µM) | ≤ 0.06 µg/mL | 8 µg/mL (≈ 9.57 µM) | 16 µg/mL (≈ 19.1 µM) | 0.125 µg/mL (≈ 0.15 µM) | 2 µg/mL (≈ 2.39 µM) | 0.25 µg/mL (≈ 0.299 µM) | ≤ 0.06 µg/mL | 0.25 µg/mL (≈ 0.299 µM) | 1 µg/mL (≈ 1.2 µM) | 8 µg/mL (≈ 9.57 µM)
